A short description of assay [1]: Inhibition of Yersinia pestis protein tyrosine phosphatase. The gist of the method:
(§1)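 p-NPP hydrolysis at room temperature in 50 mM 3,3-dimethylglutarate pH 7.0, 1 mM EDTA, 50 mM NaCl, 10% DMSO. Substrate was held at Km: Yersinia PTP 2.9, PTP1B 2.0, TCPTP 2.1, CD45 7.0 mM. Initial rates came from absorbance at 405 nm, 10–130 s after mixing. IC50 was obtained by Dixon analysis.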

Assay [2] can be described thus: Inhibition of Yersinia pestis protein tyrosine phosphatase 1B. The gist of the method:
as §1

A short description of assay [3]: Inhibition of Yersinia pestis protein tyrosine phosphatase CD45. The gist of the method: as §1
Assay [4] can be described thus: Inhibition of Yersinia pestis Protein tyrosine phosphatase TC. The gist of the method: as §1
Assay [5] deals with Yersinia pestis. Nature of the assay: Inhibition of Yersinia pestis protein tyrosine phosphatase at 10 uM. Put shortly:
(§2)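 Single-concentration percent inhibition screen with p-NPP substrate, 2.9 mM for Yersinia PTP and 2.0 mM for PTP1B. Buffer was 50 mM 3,3-dimethylglutarate pH 7.0 with 1 mM EDTA, 50 mM NaCl and 10% DMSO, at room temperature. Initial hydrolysis rates were read at 405 nm from 10 to 130 s.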

In assay [6] the test system is Yersinia pestis. In words: Inhibition of Yersinia pestis protein tyrosine phosphatase at 100 uM. Put shortly: as §2

Usually IC50 stands for the midpoint of a concentration-inhibition curve. The low end stands for greater potency in that assay, the high end for weaker potency in that assay. Take `O=C(O)C(=O)c1ccc(-n2cc(C(=O)N[C@H](CO)Cc3c[nH]c4ccccc34)nn2)cc1`: the figures for the IC50 in assay [1] and in assay [2] were 58000 nM and 500 µM, respectively.

A word on the inhibition: it is the relative decrease from the control value, in per cent. A lower inhibition goes with a response near the control. In the case of `Cc1ccc(S(=O)(=O)c2cn(C[C@H](Cc3c[nH]c4ccccc34)NC(=O)c3cn(-c4ccc(C(=O)C(=O)O)cc4)nn3)nn2)cc1`, the IC50 in assay [3] is 15.8 µM; in assay [1], 2100 nM; in assay [4], 2600 nM; in assay [2], 7.4 µM. Moreover, the inhibition with Yersinia pestis [5] is > 60%.

Take `C#Cc1ccc(C#C)cc1`: in the assay on Yersinia pestis [6], the inhibition was > 60%.

For `O=C(O)C(=O)c1ccc(-n2cc(-c3ccc(-c4ccccc4)cc3)nn2)cc1`, the IC50 in assay [1] worked out at 45000 nM; in assay [2] it was 84 µM.

In the case of `C#CC(=O)N[C@H](CO)Cc1c[nH]c2ccccc12`, the inhibition in the assay on Yersinia pestis [6] is > 60%.

On to `O=C(O)C(=O)c1ccc(-n2cc(C(=O)N[C@@H](Cc3c[nH]c4ccccc34)Cn3cc(-c4cccc(-c5cn(C[C@H](Cc6c[nH]c7ccccc67)NC(=O)c6cn(-c7ccc(C(=O)C(=O)O)cc7)nn6)nn5)c4)nn3)nn2)cc1`, for which the IC50 amounted to 8.5 µM in assay [3], 1300 nM in assay [1], 1800 nM in assay [4] and 4.1 µM in assay [2]. In addition, the inhibition in the assay with Yersinia pestis [5] is > 60%.

For the compound `C#Cc1ccc(-c2ccccc2)cc1`, the inhibition with Yersinia pestis [6] was > 60%.

Regarding `C#Cc1cccc(C#C)c1`, in the assay on Yersinia pestis [6], the inhibition was > 60%.

With `COc1ccc2cc(-c3cn(C[C@H](Cc4c[nH]c5ccccc45)NC(=O)c4cn(-c5ccc(C(=O)C(=O)O)cc5)nn4)nn3)ccc2c1`, the IC50 in assay [3] stood at 16.8 µM; in assay [1] it was 2100 nM; in assay [4] it was 2600 nM; in assay [2] it was 5.7 µM. For the same compound, in the assay with Yersinia pestis [5], the inhibition is > 60%.

`O=C(O)C(=O)c1ccc(-n2cc(-c3cccc(-c4cn(-c5ccc(C(=O)C(=O)O)cc5)nn4)c3)nn2)cc1`: the figures for the IC50 in assay [1] and in assay [2] were 25000 nM and 77 µM, respectively.

`O=C(O)C(=O)c1ccc(-n2cc(C(=O)N[C@@H](Cc3c[nH]c4ccccc34)Cn3cc(-c4ccc(-c5cn(C[C@H](Cc6c[nH]c7ccccc67)NC(=O)c6cn(-c7ccc(C(=O)C(=O)O)cc7)nn6)nn5)cc4)nn3)nn2)cc1`: the IC50 in assay [3] came to 8.4 µM; in assay [1] it was 550 nM; in assay [4], 710 nM; in assay [2], 2.1 µM. In addition, the inhibition in the assay with Yersinia pestis [5] is > 60%.

Values taken from ChEMBL document CHEMBL1144498, “A two stage click-based library of protein tyrosine phosphatase inhibitors” (Bioorg Med Chem, 2007).
